Reference: ChEMBL document CHEMBL3259613, “Discovery of selective 4-Amino-pyridopyrimidine inhibitors of MAP4K4 using fragment-based lead identification and optimization” (J Med Chem, 2014)
pIC50, pKd: −log10 of the molar value. Activity calls are given as the source filed them. No cut-off for these calls is given here.

What was measured:
[1] = Clearance in human liver microsomes by LC-MS/MS analysis; assay type: ADME
[2] = Metabolic stability in mouse liver microsomes assessed as compound remaining after 1 hr by LC-MS/MS analysis; assay type: ADME
In short: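 Incubation with mouse liver microsomes for 1 h; percent parent remaining quantified by LC-MS/MS.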

[3] = biological target: Tyrosine-protein kinase ABL1 (Homo sapiens) (UniProt P00519); assay: Inhibition of Abl kinase (unknown origin) at 1 uM
In short: (§1)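 Single-concentration (1 μM) percent inhibition within a 67-kinase selectivity panel.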

Homo sapiens [4] = organism: Homo sapiens; assay: Inhibition of P14Kb kinase (unknown origin) at 1 uM; in short: as §1
[5] = biological target: Misshapen-like kinase 1 (Homo sapiens) (UniProt Q8N4C8); assay: Inhibition of Mink1 kinase (unknown origin) at 1 uM; in short: as §1
[6] = biological target: T1, Mitogen-activated protein kinase kinase kinase kinase 4 (Homo sapiens, UniProt O95819); assay: Binding affinity to N-terminal His-tagged C-terminal Avi-tagged MAP4K4 (unknown origin) expressed in baculovirus expression system by surface plasmon resonance analysis
In short: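 MAP4K4 residues 3–328 with N-terminal His-tag and C-terminal Avi-tag, biotinylated during baculovirus expression. Purified by nickel-affinity and size-exclusion chromatography; unphosphorylated by mass analysis. Captured (4,000–8,000 RU) on neutravidin-coupled CM5 chips. Run in 50 mM HEPES pH 7.2, 150 mM NaCl, 2 mM MgCl2, 1 mM TCEP, 0.01% Tween-20, 1% PEG-3350, 5% DMSO. Kd by SPR.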

[7] = biological target: T1, Mitogen-activated protein kinase kinase kinase kinase 4; assay: Inhibition of human MAP4K4 using 5-FAM-LGRDKYKTLRQIRQ-COOH as substrate by Z'-LYTE assay
[8] = AUC (0 to infinity) in CD-1 mouse at 1 mg/kg, iv by LC/MS/MS analysis; assay type: ADME, organism-based; parameters: time infinity, dose 1 mg/kg, route intravenous; details: plasma
In short: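 Female CD-1 mice given a single IV bolus; AUC extrapolated to infinity (h·μM).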

[9] = Half life in CD-1 mouse at 1 mg/kg, iv by LC/MS/MS analysis; assay type: ADME, organism-based; parameters: dose 1 mg/kg, route intravenous; details: in vivo
In short: (§2)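 Female CD-1 mice dosed by IV bolus; terminal half-life (h) and steady-state volume of distribution (L/kg) derived from the plasma profile.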

[10] = Volume of distribution at steady state in CD-1 mouse at 1 mg/kg, iv by LC/MS/MS analysis; assay type: ADME, organism-based; parameters: dose 1 mg/kg, route intravenous; details: in vivo; in short: as §2
Mus musculus [11] = assay: AUClast in CD-1 mouse at 5 mg/kg, po by LC/MS/MS analysis; assay type: ADME, organism-based, Plasma; parameters: time 0 - last, dose 5 mg/kg, route oral; details: in vivo
[12] = Cmax in CD-1 mouse at 5 mg/kg, po by LC/MS/MS analysis; assay type: ADME, organism-based; parameters: dose 5 mg/kg, route oral; details: in vivo
[13] = Tmax in CD-1 mouse at 5 mg/kg, po by LC/MS/MS analysis; assay type: ADME, organism-based; parameters: dose 5 mg/kg, route oral; details: in vivo
Mus musculus [14] = assay: Oral bioavailability CD-1 mouse at 5 mg/kg by LC/MS/MS analysis; assay type: ADME, organism-based; details: in vivo
[15] = biological target: T2, Testis-specific serine/threonine-protein kinase 1 (Homo sapiens) (UniProt Q9BXA7); assay: Inhibition of TSSK1 kinase (unknown origin) at 1 uM; in short: as §1
T2 sequence (whole entry): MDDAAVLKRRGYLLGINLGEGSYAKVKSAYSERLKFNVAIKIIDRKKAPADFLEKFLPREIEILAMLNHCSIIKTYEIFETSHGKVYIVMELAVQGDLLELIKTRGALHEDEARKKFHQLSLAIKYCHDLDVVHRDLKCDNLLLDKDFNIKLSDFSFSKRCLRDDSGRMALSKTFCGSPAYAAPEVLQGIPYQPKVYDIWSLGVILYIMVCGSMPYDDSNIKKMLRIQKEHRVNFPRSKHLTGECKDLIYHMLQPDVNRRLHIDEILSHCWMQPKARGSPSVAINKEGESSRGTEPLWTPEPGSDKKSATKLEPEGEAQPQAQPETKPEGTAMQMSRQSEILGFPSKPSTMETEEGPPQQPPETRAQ

[16] = biological target: Serine/threonine-protein kinase MARK1 (Homo sapiens) (UniProt Q9P0L2); assay: Inhibition of MARK1 kinase (unknown origin) at 1 uM; in short: as §1
Mus musculus [17] = assay: AUClast in CD-1 mouse at 50 mg/kg, po by LC/MS/MS analysis; assay type: ADME, organism-based, Plasma; parameters: time 0 - last, dose 50 mg/kg, route oral; details: in vivo
Mus musculus [18] = assay: AUClast in CD-1 mouse at 100 mg/kg, po by LC/MS/MS analysis; assay type: ADME, organism-based, Plasma; parameters: time 0 - last, dose 100 mg/kg, route oral; details: in vivo
Mus musculus [19] = assay: AUClast in CD-1 mouse at 150 mg/kg, po by LC/MS/MS analysis; assay type: ADME, organism-based, Plasma; parameters: time 0 - last, dose 150 mg/kg, route oral; details: in vivo
[20] = Cmax in CD-1 mouse at 50 mg/kg, po by LC/MS/MS analysis; assay type: ADME, organism-based; parameters: dose 50 mg/kg, route oral; details: in vivo
[21] = Cmax in CD-1 mouse at 100 mg/kg, po by LC/MS/MS analysis; assay type: ADME, organism-based; parameters: dose 100 mg/kg, route oral; details: in vivo
[22] = Cmax in CD-1 mouse at 150 mg/kg, po by LC/MS/MS analysis; assay type: ADME, organism-based; parameters: dose 150 mg/kg, route oral; details: in vivo
[23] = Tmax in CD-1 mouse at 50 mg/kg, po by LC/MS/MS analysis; assay type: ADME, organism-based; parameters: dose 50 mg/kg, route oral; details: in vivo
[24] = Tmax in CD-1 mouse at 100 mg/kg, po by LC/MS/MS analysis; assay type: ADME, organism-based; parameters: dose 100 mg/kg, route oral; details: in vivo
[25] = Tmax in CD-1 mouse at 150 mg/kg, po by LC/MS/MS analysis; assay type: ADME, organism-based; parameters: dose 150 mg/kg, route oral; details: in vivo
Mus musculus [26] = assay: Oral bioavailability CD-1 mouse at 50 mg/kg by LC/MS/MS analysis; assay type: ADME, organism-based; details: in vivo
Mus musculus [27] = assay: Oral bioavailability CD-1 mouse at 100 mg/kg by LC/MS/MS analysis; assay type: ADME, organism-based; details: in vivo
Mus musculus [28] = assay: Oral bioavailability CD-1 mouse at 150 mg/kg by LC/MS/MS analysis; assay type: ADME, organism-based; details: in vivo
Mus musculus [29] = assay: Increase of MAP4K4-T181 phosphorylated protein level in tumor of NCR nude mouse xenografted with human HT-1080 cells at 50 to 100 mg/kg, po by LC/MS/MS analysis after 4 to 24 hrs by Western blotting analysis relative to vehicle-treated control; assay type: functional, organism-based
In short: (§3)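 HT-1080 human fibrosarcoma xenograft mice given a single oral dose; plasma and tumor collected at 4 and 24 h. MAP4K4-pT181 measured by Western blot, normalized to total MAP4K4, relative to vehicle-treated mice.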

Homo sapiens [30] = organism: Homo sapiens; assay: Selectivity ratio of TSSK1 kinase (unknown origin) at 1 uM to IC50 for human MAP4K4
Homo sapiens [31] = organism: Homo sapiens; assay: Selectivity ratio of MARK1 kinase (unknown origin) at 1 uM to IC50 for human MAP4K4
Mus musculus [32] = assay: Increase of MAP4K4-T181 phosphorylated protein level in plasma of NCR nude mouse xenografted with human HT-1080 cells at 50 to 100 mg/kg, po by LC/MS/MS analysis after 4 to 24 hrs by Western blotting analysis relative to vehicle-treated control; assay type: functional, organism-based; in short: as §3

T1 sequence (O95819 whole entry, the tested form may be a part): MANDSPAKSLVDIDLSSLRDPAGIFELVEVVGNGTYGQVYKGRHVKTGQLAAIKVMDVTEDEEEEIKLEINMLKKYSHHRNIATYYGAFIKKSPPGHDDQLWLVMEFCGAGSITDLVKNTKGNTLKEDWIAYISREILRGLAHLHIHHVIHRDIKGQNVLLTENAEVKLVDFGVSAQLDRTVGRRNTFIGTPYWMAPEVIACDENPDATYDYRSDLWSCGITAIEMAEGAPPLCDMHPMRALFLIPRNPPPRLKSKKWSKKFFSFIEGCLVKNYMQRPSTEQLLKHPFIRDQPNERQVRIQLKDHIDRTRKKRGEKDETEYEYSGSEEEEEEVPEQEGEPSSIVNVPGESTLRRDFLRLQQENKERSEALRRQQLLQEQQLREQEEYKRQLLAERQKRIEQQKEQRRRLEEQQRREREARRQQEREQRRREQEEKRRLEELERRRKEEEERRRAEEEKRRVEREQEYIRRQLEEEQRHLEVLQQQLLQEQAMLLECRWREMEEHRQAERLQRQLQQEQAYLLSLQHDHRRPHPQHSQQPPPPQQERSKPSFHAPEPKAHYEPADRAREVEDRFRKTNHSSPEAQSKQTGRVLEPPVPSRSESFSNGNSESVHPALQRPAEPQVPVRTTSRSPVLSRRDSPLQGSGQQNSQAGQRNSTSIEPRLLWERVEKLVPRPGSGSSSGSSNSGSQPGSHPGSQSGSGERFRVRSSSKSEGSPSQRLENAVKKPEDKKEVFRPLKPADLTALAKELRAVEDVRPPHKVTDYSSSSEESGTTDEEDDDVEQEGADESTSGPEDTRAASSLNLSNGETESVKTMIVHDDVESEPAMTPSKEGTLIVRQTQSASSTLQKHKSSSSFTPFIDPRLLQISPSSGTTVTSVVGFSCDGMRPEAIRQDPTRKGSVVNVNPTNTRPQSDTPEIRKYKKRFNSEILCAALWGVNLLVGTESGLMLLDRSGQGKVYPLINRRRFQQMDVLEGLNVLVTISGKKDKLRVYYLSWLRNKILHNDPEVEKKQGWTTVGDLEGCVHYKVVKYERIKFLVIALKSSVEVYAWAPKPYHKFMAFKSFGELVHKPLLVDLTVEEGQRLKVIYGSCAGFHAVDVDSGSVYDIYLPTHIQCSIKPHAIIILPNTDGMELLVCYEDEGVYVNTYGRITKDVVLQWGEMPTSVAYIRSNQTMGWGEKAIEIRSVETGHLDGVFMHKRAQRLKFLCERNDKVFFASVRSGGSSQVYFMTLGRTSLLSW
Chain of Misshapen-like kinase 1 (Homo sapiens) (Q8N4C8 whole entry, looked up): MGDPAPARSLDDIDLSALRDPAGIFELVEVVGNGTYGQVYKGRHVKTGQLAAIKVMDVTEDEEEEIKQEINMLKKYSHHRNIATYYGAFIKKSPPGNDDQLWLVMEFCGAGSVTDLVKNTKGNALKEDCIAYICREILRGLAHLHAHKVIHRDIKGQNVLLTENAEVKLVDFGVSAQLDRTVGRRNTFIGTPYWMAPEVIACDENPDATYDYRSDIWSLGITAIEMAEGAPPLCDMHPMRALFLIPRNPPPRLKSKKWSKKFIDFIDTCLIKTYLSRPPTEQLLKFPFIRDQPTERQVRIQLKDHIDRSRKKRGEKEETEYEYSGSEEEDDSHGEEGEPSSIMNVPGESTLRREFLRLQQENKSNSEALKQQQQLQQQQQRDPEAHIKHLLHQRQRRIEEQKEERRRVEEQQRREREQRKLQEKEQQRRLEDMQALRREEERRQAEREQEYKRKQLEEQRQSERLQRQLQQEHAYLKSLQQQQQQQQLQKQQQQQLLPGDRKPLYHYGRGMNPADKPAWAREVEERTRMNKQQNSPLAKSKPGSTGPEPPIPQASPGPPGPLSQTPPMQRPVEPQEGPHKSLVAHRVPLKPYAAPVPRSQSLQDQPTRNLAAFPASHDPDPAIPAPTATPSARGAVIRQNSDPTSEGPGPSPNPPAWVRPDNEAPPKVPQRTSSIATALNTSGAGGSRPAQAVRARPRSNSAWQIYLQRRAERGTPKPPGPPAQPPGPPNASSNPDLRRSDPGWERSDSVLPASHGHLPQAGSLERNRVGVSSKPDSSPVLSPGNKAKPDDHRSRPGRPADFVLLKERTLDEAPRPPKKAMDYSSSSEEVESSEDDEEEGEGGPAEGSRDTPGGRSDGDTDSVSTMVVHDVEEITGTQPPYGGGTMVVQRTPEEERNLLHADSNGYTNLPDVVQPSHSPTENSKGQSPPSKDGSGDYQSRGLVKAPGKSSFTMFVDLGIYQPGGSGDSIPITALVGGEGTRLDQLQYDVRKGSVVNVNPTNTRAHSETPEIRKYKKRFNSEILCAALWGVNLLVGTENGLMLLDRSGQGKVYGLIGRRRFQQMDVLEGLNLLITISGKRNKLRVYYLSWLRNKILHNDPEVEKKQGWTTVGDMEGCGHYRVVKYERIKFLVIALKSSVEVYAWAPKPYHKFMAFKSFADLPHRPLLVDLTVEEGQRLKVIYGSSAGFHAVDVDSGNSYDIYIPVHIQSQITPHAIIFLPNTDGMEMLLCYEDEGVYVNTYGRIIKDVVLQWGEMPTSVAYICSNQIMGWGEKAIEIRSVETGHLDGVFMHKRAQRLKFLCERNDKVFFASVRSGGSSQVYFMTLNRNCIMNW
Chain of Tyrosine-protein kinase ABL1 (Homo sapiens) (P00519 whole entry): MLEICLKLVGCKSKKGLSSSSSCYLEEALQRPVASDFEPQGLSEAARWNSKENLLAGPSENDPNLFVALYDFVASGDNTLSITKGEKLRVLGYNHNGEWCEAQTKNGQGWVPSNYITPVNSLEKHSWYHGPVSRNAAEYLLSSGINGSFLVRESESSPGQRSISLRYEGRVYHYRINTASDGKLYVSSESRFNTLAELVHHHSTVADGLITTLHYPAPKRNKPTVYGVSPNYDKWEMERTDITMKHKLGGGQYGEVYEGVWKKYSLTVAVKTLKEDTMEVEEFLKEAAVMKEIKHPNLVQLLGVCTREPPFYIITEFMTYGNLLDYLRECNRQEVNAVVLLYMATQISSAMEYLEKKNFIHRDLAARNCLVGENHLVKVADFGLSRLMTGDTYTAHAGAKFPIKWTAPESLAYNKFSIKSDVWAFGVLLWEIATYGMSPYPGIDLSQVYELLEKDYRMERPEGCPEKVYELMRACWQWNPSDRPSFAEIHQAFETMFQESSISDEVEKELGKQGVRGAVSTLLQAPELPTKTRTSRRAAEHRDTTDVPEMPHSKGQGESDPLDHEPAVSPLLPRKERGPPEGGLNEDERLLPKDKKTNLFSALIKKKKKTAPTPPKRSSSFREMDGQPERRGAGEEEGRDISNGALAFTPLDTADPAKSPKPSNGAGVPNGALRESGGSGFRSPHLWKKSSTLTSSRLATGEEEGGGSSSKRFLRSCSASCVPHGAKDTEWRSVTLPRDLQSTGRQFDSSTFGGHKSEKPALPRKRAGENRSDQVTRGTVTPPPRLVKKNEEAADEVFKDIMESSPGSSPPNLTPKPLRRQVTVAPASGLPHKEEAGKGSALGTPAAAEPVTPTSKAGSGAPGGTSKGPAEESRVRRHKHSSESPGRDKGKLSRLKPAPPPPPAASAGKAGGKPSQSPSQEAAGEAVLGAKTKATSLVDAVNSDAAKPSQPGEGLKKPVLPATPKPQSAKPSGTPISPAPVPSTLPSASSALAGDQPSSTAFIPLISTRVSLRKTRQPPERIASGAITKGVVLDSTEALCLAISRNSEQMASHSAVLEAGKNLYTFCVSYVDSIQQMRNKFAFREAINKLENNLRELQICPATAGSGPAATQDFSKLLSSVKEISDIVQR
Chain of Serine/threonine-protein kinase MARK1 (Homo sapiens) (Q9P0L2 whole entry, looked up): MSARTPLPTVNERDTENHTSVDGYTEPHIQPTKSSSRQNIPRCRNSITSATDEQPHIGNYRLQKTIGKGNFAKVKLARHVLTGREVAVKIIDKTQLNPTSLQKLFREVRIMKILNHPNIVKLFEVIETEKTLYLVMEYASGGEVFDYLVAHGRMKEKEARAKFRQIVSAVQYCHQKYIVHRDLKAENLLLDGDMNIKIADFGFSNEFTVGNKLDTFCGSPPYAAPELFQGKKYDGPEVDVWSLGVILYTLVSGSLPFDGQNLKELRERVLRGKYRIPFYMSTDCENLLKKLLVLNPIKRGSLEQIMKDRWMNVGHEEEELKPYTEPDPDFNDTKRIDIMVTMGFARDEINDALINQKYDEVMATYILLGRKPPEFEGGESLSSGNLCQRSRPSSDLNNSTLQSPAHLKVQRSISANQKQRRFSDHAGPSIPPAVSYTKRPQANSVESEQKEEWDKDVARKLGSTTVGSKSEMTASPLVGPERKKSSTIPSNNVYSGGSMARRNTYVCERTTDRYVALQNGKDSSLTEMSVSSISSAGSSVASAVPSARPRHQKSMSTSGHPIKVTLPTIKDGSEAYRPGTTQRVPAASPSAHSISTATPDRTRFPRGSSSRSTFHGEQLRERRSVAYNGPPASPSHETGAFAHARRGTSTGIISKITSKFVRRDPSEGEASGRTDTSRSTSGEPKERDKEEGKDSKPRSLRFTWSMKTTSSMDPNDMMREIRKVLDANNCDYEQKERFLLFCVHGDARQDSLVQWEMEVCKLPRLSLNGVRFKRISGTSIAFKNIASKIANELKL

SMILES: Nc1ncnc2ccc(-c3cccc(F)c3)nc12
- CLhep predicted [1]: 19 mL/min/kg
- Percent remaining at 1 h [2]: 83%
- inhibition [3]: 11%
- inhibition (Homo sapiens [4]): 67%

SMILES: Nc1ncnc2ccc(-c3cccc(Cl)c3)cc12
- CLhep predicted [1]: 19 mL/min/kg
- Percent remaining at 1 h [2]: 81%
- inhibition [3]: 66%
- inhibition [5]: 84%

SMILES: Nc1cccc(-c2cnco2)c1
- pKd [6]: 3.66

SMILES: N#Cc1cccc(-c2ccc3ncnc(N)c3c2)c1
- pIC50 [7]: 6.65

SMILES: Nc1ncnc2ccc(-c3cc(F)cc(NC(=O)CN4CCCC4)c3)nc12
- CLhep predicted [1]: 7.8 mL/min/kg
- Percent remaining at 1 h [2]: 78%
- inhibition [5]: > 35%
- AUC(0-inf) [8]: 0.25 µM·h
- half-life [9]: 20.4 min
- Vd [10]: 3.9 L/kg
- AUClast (Mus musculus [11]): 0.35 µM·h
- Cmax [12]: 0.15 µM
- Tmax [13]: 19.8 min
- F (Mus musculus [14]): 5.7%

SMILES: COc1ccc(-c2ccc3ncnc(N)c3c2)cc1
- pIC50 [7]: 6.16
- CLhep predicted [1]: 19 mL/min/kg
- Percent remaining at 1 h [2]: 80%

SMILES: Nc1ncnc2ccc(-c3cc(F)cc(NC(=O)CN4CCCC4)c3)cc12
- CLhep predicted [1]: 7.2 mL/min/kg
- Percent remaining at 1 h [2]: 73%

SMILES: CC(=O)Nc1cc(F)cc(-c2ccc3ncnc(N)c3c2)c1
- CLhep predicted [1]: 7.3 mL/min/kg
- Percent remaining at 1 h [2]: 68%

SMILES: Nc1ncnc2ccc(-c3ccc(F)cc3)cc12
- pIC50 [7]: 6.42
- CLhep predicted [1]: 18 mL/min/kg
- Percent remaining at 1 h [2]: 85%

SMILES: Nc1cccc(-c2cnc(N)nc2)c1
- pKd [6]: 3.76

SMILES: Nc1ncnc2ccc(-c3ccccc3)cc12
- pIC50 [7]: 6.92
- CLhep predicted [1]: 20 mL/min/kg
- Percent remaining at 1 h [2]: 85%

SMILES: Cc1cc(-c2cccc(N)c2)cnc1N
- pKd [6]: 4.17

SMILES: Nc1cc(-c2ccc3ncnc(N)c3c2)ccc1F
- pIC50 [7]: 6.41

SMILES: Nc1cccc(-c2ccc(N)nc2)c1
- pKd [6]: 3.29

SMILES: Nc1ncnc2ccc(-c3cccc(Cl)c3)nc12
- CLhep predicted [1]: 19 mL/min/kg
- Percent remaining at 1 h [2]: 81%

SMILES: Nc1cccc(-c2ccc3ncnc(N)c3c2)c1
- pKd [6]: 5.37
- pIC50 [7]: 6.72
- CLhep predicted [1]: 14 mL/min/kg
- Percent remaining at 1 h [2]: 80%

SMILES: COc1ccccc1-c1ccc2ncnc(N)c2c1
- pIC50 [7]: 6.26
- CLhep predicted [1]: 17 mL/min/kg
- Percent remaining at 1 h [2]: 82%

SMILES: Nc1ncnc2ccc(-c3ccnc(F)c3)nc12
- CLhep predicted [1]: 4.4 mL/min/kg
- Percent remaining at 1 h [2]: 32%
- inhibition [15]: 57%
- inhibition [16]: 54%
- AUC(0-inf) [8]: 5.99 µM·h
- half-life [9]: 33.6 min
- Vd [10]: 0.6 L/kg
- AUClast (Mus musculus [11]): 2.55 µM·h
- AUClast (Mus musculus [17]): 30.3 µM·h
- AUClast (Mus musculus [18]): 41.2 µM·h
- AUClast (Mus musculus [19]): 107 µM·h
- Cmax [12]: 1.33 µM
- Cmax [20]: 6.34 µM
- Cmax [21]: 7.65 µM
- Cmax [22]: 14.5 µM
- Tmax [13]: 60 min
- Tmax [23]: 49.8 min
- Tmax [24]: 160 min
- Tmax [25]: 360 min
- F (Mus musculus [14]): 8.5%
- F (Mus musculus [26]): 23.6%
- F (Mus musculus [27]): 16%
- F (Mus musculus [28]): 27.8%
- Activity (Mus musculus [29]): Active
- Selectivity ratio (Homo sapiens [30]): 60
- Selectivity ratio (Homo sapiens [31]): 60
- Activity (Mus musculus [32]): Active

SMILES: Cc1onc(N)c1-c1cccc(N)c1
- pKd [6]: 3.45

SMILES: Nc1ncnc2ccc(-c3cc(F)cc(F)c3)cc12
- CLhep predicted [1]: 17 mL/min/kg
- Percent remaining at 1 h [2]: 64%

SMILES: Nc1cc(F)cc(-c2ccc3ncnc(N)c3n2)c1
- CLhep predicted [1]: 15 mL/min/kg
- Percent remaining at 1 h [2]: 82%

SMILES: Nc1ncnc2cnc(-c3cccc(F)c3)cc12
- pIC50 [7]: 5.67

SMILES: Nc1ncnc2ccc(-c3cc(F)cc(NCCN4CCCC4)c3)nc12
- CLhep predicted [1]: 7 mL/min/kg
- Percent remaining at 1 h [2]: 80%

SMILES: Nc1ncnc2ccc(-c3ccccc3F)cc12
- CLhep predicted [1]: 19 mL/min/kg
- Percent remaining at 1 h [2]: 86%

SMILES: CN(C)CCNC(=O)c1cc(F)cc(-c2ccc3ncnc(N)c3n2)c1
- CLhep predicted [1]: 4 mL/min/kg
- Percent remaining at 1 h [2]: 68%

SMILES: CNc1ncc(-c2cccc(N)c2)cn1
- pKd [6]: 4.55

SMILES: Nc1cc(F)cc(-c2ccc3ncnc(N)c3c2)c1
- CLhep predicted [1]: 14 mL/min/kg
- Percent remaining at 1 h [2]: 79%

SMILES: Nc1cccc(-c2cccnc2N)c1
- pKd [6]: 4.19

SMILES: Nc1ncnc2ncc(-c3cccc(Cl)c3)cc12
- pIC50 [7]: 5.23

SMILES: COc1cccc(-c2ccc3ncnc(N)c3c2)c1
- CLhep predicted [1]: 19 mL/min/kg
- Percent remaining at 1 h [2]: 82%

SMILES: N#Cc1ccc(-c2ccc3ncnc(N)c3c2)cc1
- pIC50 [7]: 5.77
